Source: PubChem BioAssay (Sanford-Burnham Center for Chemical Genomics)
Most compounds without a hit are left out; they make up all but 3.9% or so of the library.
tim23-1 inh: growth inhibitors of tim23-1 mutant yeast, primary screen, luminescence, uHTS; S. cerevisiae tim23-1 growth, BacTiter-Glo luminescence, 24 h; 330,000 tested, 1.3% active; inhibition, % at 20 µM; AID 463212, 2010;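 active means growth inhibition of the mutant yeast at or above 50%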;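 further: temperature-sensitive mutant grown at 25 °C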
TIM10 inh: growth inhibitors of isogenic TIM10 control yeast, primary screen, counter-screen for tim10-1 yeast inhibitor project, luminescence, uHTS. S. cerevisiae TIM10 strain growth, BacTiter-Glo luminescence, 24 h. inhibition, % at 10 µM. 330,000 tested, 1.4% active. AID 463195, 2010;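 active means inhibition of 40% or more at the single tested concentration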;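 further: wild-type TIM10 isogenic control strain grown at permissive 25 °C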
tim10-1 inh: growth inhibitors of tim10-1 mutant yeast, primary screen, luminescence, uHTS | S. cerevisiae tim10-1 ts strain growth, BacTiter-Glo, 24 h | AID 463190, 2010 | 330,000 tested, 2.2% active | inhibition, % at 20 µM;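 active means inhibition of at least 40%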;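 further: mutant grown at 25 °C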
UPR XBP1 act: activators of adaptive XBP1 UPR arm, primary screen, cell-based, CHO-XBP1 luciferase reporter, luminescence, uHTS | IRE1-XBP1 UPR activation; percent of tunicamycin response, DMSO as zero | activation, % at 20 µM | 330,000 tested, 0.33% active;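 active means versus positive control, 20 µM dose yields 30% or more activation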
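assay system = CHO-XBP1 luciferase reporter cells | amount = 1000 cells/well | buffer or medium = F12 plus 10% FBS | compound dosing = single point, 20 µM final compound, 1% DMSO | incubation = 16-18 h cell attachment at 37 °C, then 6 h compound exposure | detection = Steady-Glo luminescence read | controls = tunicamycin 10 µg/mL and vehicle-only wells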
UPR CHOP act: activators of apoptotic CHOP UPR arm, primary screen, cell-based, CHO-CHOP luciferase reporter, luminescence, uHTS | UPR activation; percent of tunicamycin response over DMSO baseline | activation, % at 10 µM | 330,000 tested, 0.34% active | AID 449763, 2010;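 active means at 10 µM dose, activation of 40% or more, normalized to positive control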
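Assay system: CHO-CHOP cells, stable luciferase reporter of PERK-eIF2a-CHOP signalling / Buffer or medium: F12 plus 10% serum / Compound dosing: one dose, 10 µM in 0.5% DMSO / Times: 6 h compound treatment, 37 °C / Technique: luciferase luminescence / Read-out: % reporter activation, DMSO baseline versus tunicamycin full activation / Benchmarks: tunicamycin and DMSO controls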
tim10-1 confirm: growth inhibitors of tim10-1 mutant yeast, confirmation, single concentration, luminescence, S. cerevisiae; shares compounds with tim10-1 inh; S. cerevisiae tim10-1 ts strain growth, BacTiter-Glo, 24 h; inhibition, % at 20 µM; 7,400 tested, 56% active; AID 463213, 2010;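 active means inhibition of yeast growth at or above a set limit in either of two repeat tests at 20 µM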;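 further: tim10-1 mutant grown at permissive 25 °C to find synthetic lethal compounds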
Each line names hits and unclear results; the compound was inactive in the other large screens (follow-up assays come after a bar, where shown).

OC(COC(c1ccc(Cl)cc1)c1ccc(Cl)cc1)CN1CCc2ccccc2C1 (configuration not stated)	tim10-1 inh 43.7 | tim10-1 confirm inactive
Cc1cc(NS(=O)(=O)c2cc(Cl)sc2Cl)no1	none
Cc1ccc2cc(CN(CC3CCCO3)C(=S)Nc3ccccc3)c(=O)[nH]c2c1 (configuration not stated)	tim10-1 inh 44.2 | tim10-1 confirm inactive
CCOC(=O)c1sc2ncnc(NCc3ccco3)c2c1C	tim10-1 inh 47.4 | tim10-1 confirm 35.0
Cc1occc1C(=O)Nc1ccc(S(=O)(=O)N2CCCC2)cc1	tim10-1 inh 42 | tim10-1 confirm inactive
Cc1ccc2c(c1)c1c(n2CC(O)Cn2nc(C)c(Br)c2C)CCCC1 (configuration not stated)	tim10-1 inh 42.9 | tim10-1 confirm inactive
CN(CC(=O)O/N=C(\N)c1ccc(Br)cc1)S(=O)(=O)c1ccccc1	tim10-1 inh 49.6 | tim10-1 confirm 43.0
c1cnc(N2CCN(c3nc4ccccc4n4cnnc34)CC2)nc1	none
C#Cc1ccc([C@@H]2C=C(C(=O)N3CCOCC3)O[C@H](OCc3ccc(CO)cc3)C2)cc1	none
CC1(c2nnc(-c3cccc(Cl)c3)o2)CC(c2ccccc2Br)=NO1 (configuration not stated)	none
Cc1ccc(C2=NN(C(=O)CCl)C(c3ccco3)C2)o1 (configuration not stated)	none
COc1ccc2sc(N(CCCN(C)C)C(=O)c3ccc(S(=O)(=O)N4CCCc5ccccc54)cc3)nc2c1	tim10-1 inh 57.5 | tim10-1 confirm 31.5
COc1ccc(C(CNC(=O)COc2cc(C)c(Cl)c(C)c2)N2CCCCC2)cc1 (configuration not stated)	none
O=C(Nc1ccc(Cl)cn1)C1C(c2ccccc2)C1(Cl)Cl (configuration not stated)	tim10-1 inh 46.2 | tim10-1 confirm 33.6
CCOC(=O)C1=C(CSc2nc(-c3ccncc3)ccc2C#N)OC(N)=C(C#N)C1c1cccnc1 (configuration not stated)	none
Cc1ccc(/C(O)=C2\C(=O)C(=O)N(C)C2c2cccc([N+](=O)[O-])c2)cc1 (configuration not stated)	none
C/C(=N\Nc1nc2ccccc2s1)c1ccc2c(c1)OCO2	tim10-1 inh 42.1 | tim10-1 confirm inactive
CCC(CO)Nc1nc2ccc(Cl)cc2c2ccccc12 (configuration not stated)	tim10-1 inh 52.8 | tim10-1 confirm 39.4
CCCN(CCC)c1ncnc2nc[nH]c12	tim10-1 inh 44.8 | tim10-1 confirm inactive
CCOC(=O)c1ccc(NC(=O)CNC(=O)c2ccccc2)cc1	none
C=CCC[C@@H](Cc1ccc(F)cc1)C(=O)OC[C@@H](Cc1c[nH]c2ccccc12)NC(=O)[C@@H](CC=C)CC(=O)N[C@H](CO)Cc1ccccc1	none
Cn1c(N)c(C(=O)COC(=O)CCCOc2ccc(Cl)cc2Cl)c(=O)n(C)c1=O	tim10-1 inh 42 | tim10-1 confirm 41
Cc1cc(C)c(C)c(S(=O)(=O)ON2C(=O)c3ccccc3C2=O)c1C	tim10-1 inh 59.1 | tim10-1 confirm 61.1
C/C(=N\Nc1nc2ccccc2s1)c1ccc(Br)s1	none
O=C1Nc2c(Br)cccc2C1=O	none
COc1ccc(OC)c(CC(NC(C)=O)C(=O)NC2CCN(S(=O)(=O)c3ccc(NC(C)=O)cc3)CC2)c1 (configuration not stated)	none
CCn1c(/C=C/c2ccccc2Cl)nc2ccccc2c1=O	none
Cc1ccc(CS(=O)(=O)c2ccc(C(=O)N3CCN(c4ccccn4)CC3)cc2[N+](=O)[O-])cc1	tim10-1 inh 47 | tim10-1 confirm inactive
CC(OC(=O)c1cccc(-n2cnnn2)c1)C(=O)Nc1ccc(F)cc1 (configuration not stated)	none
Cc1sc(NC(=O)c2ccco2)c(C(c2ccc(F)cc2)N2CCN(C)CC2)c1C (configuration not stated)	tim10-1 inh 56.3 | tim10-1 confirm inactive
O=C(CNC(=O)c1ccc(Cl)cc1)NNc1c(F)c(F)cc(F)c1F	none
CC(=O)C1=C(C)N(Cc2ccccc2)C(=O)N[C@@H]1c1cccc(C(F)(F)F)c1	tim10-1 inh 41.5 | tim10-1 confirm inactive
Cn1c(CC(=O)Nc2ccccc2Cl)nnc1SCC(=O)NC1CCCCC1	none
CC(C)c1ccc(NC(=O)Nc2cc3sccc3n2C)cc1	tim10-1 inh 42.2 | tim10-1 confirm inactive
Cc1ccc(C)c(N2CCN(C(=O)c3ccc(CS(=O)Cc4cccc(Cl)c4)o3)CC2)c1 (configuration not stated)	tim10-1 inh 42.3 | tim10-1 confirm inactive
CCc1nnc(NC(=O)CSc2nc(C)cc(C)c2C#N)s1	none
CC1(c2ccc3c(c2)OCCCO3)NC(=O)N(CC(=O)NCCc2ccccc2)C1=O (configuration not stated)	none
Cc1cc(C)c2cc(C#N)c(N3CCCN(C(=S)NCCCN(C)C)CC3)nc2c1	tim10-1 inh 40.2 | tim10-1 confirm 30.6
Cc1nc(NC(=O)CSc2cc(C)c3ccccc3n2)c(Cl)cc1Cl	tim10-1 inh 40.6 | tim10-1 confirm inactive
C=CCOC(=O)C(C#N)c1nc2ccccc2nc1N1CCCC1 (configuration not stated)	tim10-1 inh 40.6 | tim10-1 confirm inactive
CN(C)/C=C(/C(=O)c1ccccc1)n1cncn1	none
COC(=O)c1cc(Cl)cc(Cl)c1OS(=O)(=O)N(C)C	tim10-1 inh 41 | tim10-1 confirm inactive
CN1CCN(CC(=O)c2cc(C(C)(C)C)c(O)c(C(C)(C)C)c2)CC1	tim10-1 inh 43.9 | tim10-1 confirm inactive
CN(C)CCCN(C(=O)c1ccc([N+](=O)[O-])s1)c1nc2cc3c(cc2s1)OCCO3	tim10-1 inh 43.3 | tim10-1 confirm 38.5
Nc1c(C(=O)N/N=C/c2ccc(Cl)cc2)cnn1-c1ccccc1	none
OC(COC(c1ccccc1)c1ccccc1)CN1CCc2ccccc2C1 (configuration not stated)	none
COc1ccc(NC(=O)c2cc([N+](=O)[O-])ccc2O)cc1	tim10-1 inh 52.1 | tim10-1 confirm 50.8
COC(=O)C1=C(C)N(C)C(=S)N(C)C1c1cccc(Br)c1 (configuration not stated)	tim10-1 inh 41.5 | tim10-1 confirm inactive
COc1ccc(-c2cc(C(=O)N3CCCCCC3)c3cc(C)ccc3n2)cc1	tim10-1 inh 40.3 | tim10-1 confirm inactive
Cc1ccccc1NC1=C(Cl)C(=O)OC1OC(=O)c1ccccc1C (configuration not stated)	tim10-1 inh 40.2 | tim10-1 confirm inactive
COc1ccc(Br)c(C(=O)N(C)CC(=O)Nc2ccc(N3CCOCC3)cc2)c1	none
CCOC(=O)c1ccc(N2C(=O)CC(C(=O)OC)=C2C)cc1	tim10-1 inh 53.7 | tim10-1 confirm 38.0
